{"source": "ChEMBL document CHEMBL4406794", "about": "“N-(7-Cyano-6-(4-fluoro-3-(2-(3-(trifluoromethyl)phenyl)acetamido)phenoxy)benzo[d]thiazol-2-yl)cyclopropanecarboxamide (TAK-632) Analogues as Novel Necroptosis Inhibitors by Targeting Receptor-Interacting Protein Kinase 3 (RIPK3): Synthesis, Structure-Activity Relationships, and in Vivo Efficacy” (J Med Chem, 2019)", "key": {"[1]": {"target": "T1, Receptor-interacting serine/threonine-protein kinase 1 (Homo sapiens, UniProt Q13546)", "T1 sequence (Q13546 whole entry)": "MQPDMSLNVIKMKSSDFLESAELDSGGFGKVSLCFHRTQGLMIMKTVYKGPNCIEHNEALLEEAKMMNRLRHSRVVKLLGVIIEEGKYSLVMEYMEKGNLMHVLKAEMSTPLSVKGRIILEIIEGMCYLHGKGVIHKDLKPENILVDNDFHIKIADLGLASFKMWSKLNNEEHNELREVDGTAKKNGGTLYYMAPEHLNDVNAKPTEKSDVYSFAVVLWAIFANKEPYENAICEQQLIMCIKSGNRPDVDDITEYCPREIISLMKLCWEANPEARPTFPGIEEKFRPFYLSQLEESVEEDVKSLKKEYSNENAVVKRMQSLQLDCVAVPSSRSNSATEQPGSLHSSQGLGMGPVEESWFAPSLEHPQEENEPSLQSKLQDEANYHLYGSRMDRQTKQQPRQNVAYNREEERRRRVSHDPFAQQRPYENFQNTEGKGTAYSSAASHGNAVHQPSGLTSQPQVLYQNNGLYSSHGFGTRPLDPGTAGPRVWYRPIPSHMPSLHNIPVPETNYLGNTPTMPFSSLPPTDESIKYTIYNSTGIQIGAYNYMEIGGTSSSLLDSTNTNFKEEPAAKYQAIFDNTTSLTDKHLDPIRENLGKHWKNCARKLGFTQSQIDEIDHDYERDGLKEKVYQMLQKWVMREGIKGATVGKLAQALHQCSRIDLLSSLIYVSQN", "experiment": "Binding affinity to wild-type human partial length RIPK1 (M1 to K305 residues) expressed in bacterial expression system after 1 hr by quantitative PCR based KINOMEscan assay", "outline": "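KINOMEscan competition binding. Bound kinase eluted with 0.5 μM nonbiotinylated ligand for 30 min and quantified by qPCR. Duplicates averaged.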"}, "Homo sapiens": {"species": "Homo sapiens", "experiment": "Selectivity ratio of Kd for human partial length RIPK1 (M1 to K305 residues) expressed in bacterial expression system to Kd for wild-type human partial length RIPK3 (M1 to Q307 residues) expressed in bacterial expression system"}, "[2]": {"tested_on": "Epidermal growth factor receptor (Homo sapiens), P00533 [L858R]", "experiment": "Inhibition of wild-type human partial length EGFR L858R mutant (R669 to V1011 residues) expressed in bacterial expression system assessed as enzyme remaining activity at 1000 nM by Kinomescan method relative to control", "outline": "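KINOMEscan binding competition. […] Incubation was 1 h at room temperature with shaking, then bead wash and elution with 0.5 μM nonbiotinylated ligand for 30 min. Eluted kinase was quantified by qPCR. Compound was diluted from 40× DMSO stocks to 1000 nM final.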"}, "[3]": {"target": "Fibroblast growth factor receptor 2 (Homo sapiens) (UniProt P21802)", "sequence (P21802 22-821 limits assumed)": "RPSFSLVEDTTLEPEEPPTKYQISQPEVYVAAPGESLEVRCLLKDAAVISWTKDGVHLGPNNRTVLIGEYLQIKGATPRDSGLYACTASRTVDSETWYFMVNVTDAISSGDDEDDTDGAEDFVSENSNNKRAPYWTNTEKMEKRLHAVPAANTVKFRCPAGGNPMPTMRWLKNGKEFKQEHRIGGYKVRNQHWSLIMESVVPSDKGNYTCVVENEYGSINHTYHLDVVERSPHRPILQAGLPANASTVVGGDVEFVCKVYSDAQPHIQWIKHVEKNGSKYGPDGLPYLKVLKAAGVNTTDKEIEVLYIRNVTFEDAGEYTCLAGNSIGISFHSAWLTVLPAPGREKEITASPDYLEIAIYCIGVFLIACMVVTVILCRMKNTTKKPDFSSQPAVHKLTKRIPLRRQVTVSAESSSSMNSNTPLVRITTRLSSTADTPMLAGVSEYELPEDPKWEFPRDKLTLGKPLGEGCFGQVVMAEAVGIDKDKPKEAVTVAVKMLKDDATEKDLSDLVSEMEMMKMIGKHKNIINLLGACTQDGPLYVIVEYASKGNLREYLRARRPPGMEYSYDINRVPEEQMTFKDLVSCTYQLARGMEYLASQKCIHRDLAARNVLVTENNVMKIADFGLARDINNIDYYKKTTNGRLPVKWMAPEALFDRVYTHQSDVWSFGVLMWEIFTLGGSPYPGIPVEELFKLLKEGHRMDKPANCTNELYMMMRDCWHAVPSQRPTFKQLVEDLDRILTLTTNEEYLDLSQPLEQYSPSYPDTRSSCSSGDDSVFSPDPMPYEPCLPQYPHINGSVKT", "experiment": "Inhibition of wild-type human partial length FGFR2 (D457 to E769 residues) expressed in bacterial expression system assessed as enzyme remaining activity at 1000 nM by Kinomescan method relative to control"}, "[4]": {"target": "Cyclin-dependent kinase 7 (Homo sapiens) (UniProt P50613)", "sequence (P50613 whole entry, the tested form may be a part)": "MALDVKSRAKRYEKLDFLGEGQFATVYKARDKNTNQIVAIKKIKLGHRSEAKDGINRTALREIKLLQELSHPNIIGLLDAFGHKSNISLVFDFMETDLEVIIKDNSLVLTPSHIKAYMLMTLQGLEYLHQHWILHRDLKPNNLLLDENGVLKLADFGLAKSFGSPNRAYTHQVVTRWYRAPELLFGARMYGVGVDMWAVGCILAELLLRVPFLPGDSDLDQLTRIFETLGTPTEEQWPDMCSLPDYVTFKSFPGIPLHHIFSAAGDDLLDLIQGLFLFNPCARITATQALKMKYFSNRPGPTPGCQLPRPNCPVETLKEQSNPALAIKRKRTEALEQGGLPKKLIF", "experiment": "Inhibition of wild-type human full length CDK7 (M1 to L344 residues) expressed in mammalian expression system assessed as enzyme remaining activity at 1000 nM by Kinomescan method relative to control"}, "[5]": {"target": "Glycogen synthase kinase-3 beta (Homo sapiens) (UniProt P49841)", "sequence (P49841 whole entry, looked up, the tested form may be a part)": "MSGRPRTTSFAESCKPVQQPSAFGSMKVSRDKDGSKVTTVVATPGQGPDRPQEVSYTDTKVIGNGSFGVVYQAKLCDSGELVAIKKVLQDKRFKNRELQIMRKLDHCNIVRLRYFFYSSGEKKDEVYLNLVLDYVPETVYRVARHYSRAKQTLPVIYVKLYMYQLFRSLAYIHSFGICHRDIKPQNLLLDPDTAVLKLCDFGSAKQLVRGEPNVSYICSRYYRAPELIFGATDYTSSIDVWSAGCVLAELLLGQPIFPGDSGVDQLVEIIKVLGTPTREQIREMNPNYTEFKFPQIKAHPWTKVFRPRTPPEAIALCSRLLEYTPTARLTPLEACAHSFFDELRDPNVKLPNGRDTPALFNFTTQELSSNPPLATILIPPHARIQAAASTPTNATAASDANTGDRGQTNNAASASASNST", "experiment": "Inhibition of wild-type human full length GSK3B (M1 to T433 residues) expressed in mammalian expression system assessed as enzyme remaining activity at 1000 nM by Kinomescan method relative to control"}, "[6]": {"target": "Mitogen-activated protein kinase kinase kinase 4 (Homo sapiens) (UniProt Q9Y6R4)", "sequence (Q9Y6R4 whole entry, the tested form may be a part)": "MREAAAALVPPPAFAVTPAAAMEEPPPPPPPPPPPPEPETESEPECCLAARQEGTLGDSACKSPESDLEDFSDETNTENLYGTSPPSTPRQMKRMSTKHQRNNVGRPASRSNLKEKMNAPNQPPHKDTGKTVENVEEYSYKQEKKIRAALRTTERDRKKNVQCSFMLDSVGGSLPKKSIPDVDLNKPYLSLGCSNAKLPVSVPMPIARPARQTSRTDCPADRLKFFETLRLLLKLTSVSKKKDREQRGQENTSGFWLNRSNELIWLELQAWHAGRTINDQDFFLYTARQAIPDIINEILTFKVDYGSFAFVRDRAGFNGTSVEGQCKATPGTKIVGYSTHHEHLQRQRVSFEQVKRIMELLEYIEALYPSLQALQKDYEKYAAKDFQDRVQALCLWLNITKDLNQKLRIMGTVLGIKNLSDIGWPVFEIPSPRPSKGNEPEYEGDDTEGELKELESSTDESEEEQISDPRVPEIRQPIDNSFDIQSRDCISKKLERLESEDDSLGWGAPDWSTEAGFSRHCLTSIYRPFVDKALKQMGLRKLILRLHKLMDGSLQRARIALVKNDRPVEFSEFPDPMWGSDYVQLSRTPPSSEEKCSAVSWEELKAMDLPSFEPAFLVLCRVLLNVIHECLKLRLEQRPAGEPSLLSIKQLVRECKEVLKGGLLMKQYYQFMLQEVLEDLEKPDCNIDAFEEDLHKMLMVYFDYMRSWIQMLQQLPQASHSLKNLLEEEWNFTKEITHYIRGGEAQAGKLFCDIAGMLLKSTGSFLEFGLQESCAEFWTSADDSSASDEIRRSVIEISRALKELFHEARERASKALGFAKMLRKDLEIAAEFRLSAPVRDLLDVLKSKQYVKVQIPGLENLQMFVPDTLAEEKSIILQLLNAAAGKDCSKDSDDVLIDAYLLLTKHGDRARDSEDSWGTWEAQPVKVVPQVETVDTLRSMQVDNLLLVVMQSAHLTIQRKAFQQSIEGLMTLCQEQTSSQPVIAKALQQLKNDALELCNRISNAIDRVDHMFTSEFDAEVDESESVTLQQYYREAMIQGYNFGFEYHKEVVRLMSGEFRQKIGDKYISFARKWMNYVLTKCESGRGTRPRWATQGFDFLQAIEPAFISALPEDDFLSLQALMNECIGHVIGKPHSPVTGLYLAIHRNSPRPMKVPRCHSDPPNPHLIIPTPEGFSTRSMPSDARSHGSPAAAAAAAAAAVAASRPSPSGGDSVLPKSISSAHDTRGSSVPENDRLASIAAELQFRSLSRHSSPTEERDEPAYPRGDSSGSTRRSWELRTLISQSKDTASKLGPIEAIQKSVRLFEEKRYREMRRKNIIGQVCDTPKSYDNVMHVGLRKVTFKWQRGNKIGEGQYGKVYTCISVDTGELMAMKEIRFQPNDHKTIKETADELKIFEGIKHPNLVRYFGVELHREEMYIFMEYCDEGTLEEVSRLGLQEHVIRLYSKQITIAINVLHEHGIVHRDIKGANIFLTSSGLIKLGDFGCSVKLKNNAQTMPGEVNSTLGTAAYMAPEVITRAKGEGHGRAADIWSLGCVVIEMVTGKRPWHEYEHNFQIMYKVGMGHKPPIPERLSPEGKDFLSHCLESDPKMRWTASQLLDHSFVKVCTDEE", "experiment": "Inhibition of wild-type human partial length MAP3K4 (G1319 to E1608 residues) expressed in bacterial expression system assessed as enzyme remaining activity at 1000 nM by Kinomescan method relative to control"}, "[7]": {"target": "Dual specificity mitogen-activated protein kinase kinase 1 (Homo sapiens) (UniProt Q02750)", "sequence (Q02750 whole entry, the tested form may be a part)": "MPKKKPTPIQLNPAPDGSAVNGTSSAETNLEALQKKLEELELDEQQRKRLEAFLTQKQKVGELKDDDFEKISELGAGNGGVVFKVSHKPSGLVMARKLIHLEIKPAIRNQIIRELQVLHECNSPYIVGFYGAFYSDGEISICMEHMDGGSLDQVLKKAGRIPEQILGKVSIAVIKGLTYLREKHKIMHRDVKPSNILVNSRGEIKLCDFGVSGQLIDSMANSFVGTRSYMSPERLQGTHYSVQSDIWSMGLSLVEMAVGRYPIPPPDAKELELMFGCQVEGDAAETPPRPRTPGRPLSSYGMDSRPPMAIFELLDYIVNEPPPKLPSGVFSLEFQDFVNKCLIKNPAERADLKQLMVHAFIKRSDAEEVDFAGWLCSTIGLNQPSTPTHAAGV", "experiment": "Inhibition of wild-type human full length MEK1 (M1 to V393 residues) expressed in mammalian expression system assessed as enzyme remaining activity at 1000 nM by Kinomescan method relative to control"}, "[8]": {"target": "Platelet-derived growth factor receptor beta (Homo sapiens) (UniProt P09619)", "sequence (P09619 whole entry, the tested form may be a part)": "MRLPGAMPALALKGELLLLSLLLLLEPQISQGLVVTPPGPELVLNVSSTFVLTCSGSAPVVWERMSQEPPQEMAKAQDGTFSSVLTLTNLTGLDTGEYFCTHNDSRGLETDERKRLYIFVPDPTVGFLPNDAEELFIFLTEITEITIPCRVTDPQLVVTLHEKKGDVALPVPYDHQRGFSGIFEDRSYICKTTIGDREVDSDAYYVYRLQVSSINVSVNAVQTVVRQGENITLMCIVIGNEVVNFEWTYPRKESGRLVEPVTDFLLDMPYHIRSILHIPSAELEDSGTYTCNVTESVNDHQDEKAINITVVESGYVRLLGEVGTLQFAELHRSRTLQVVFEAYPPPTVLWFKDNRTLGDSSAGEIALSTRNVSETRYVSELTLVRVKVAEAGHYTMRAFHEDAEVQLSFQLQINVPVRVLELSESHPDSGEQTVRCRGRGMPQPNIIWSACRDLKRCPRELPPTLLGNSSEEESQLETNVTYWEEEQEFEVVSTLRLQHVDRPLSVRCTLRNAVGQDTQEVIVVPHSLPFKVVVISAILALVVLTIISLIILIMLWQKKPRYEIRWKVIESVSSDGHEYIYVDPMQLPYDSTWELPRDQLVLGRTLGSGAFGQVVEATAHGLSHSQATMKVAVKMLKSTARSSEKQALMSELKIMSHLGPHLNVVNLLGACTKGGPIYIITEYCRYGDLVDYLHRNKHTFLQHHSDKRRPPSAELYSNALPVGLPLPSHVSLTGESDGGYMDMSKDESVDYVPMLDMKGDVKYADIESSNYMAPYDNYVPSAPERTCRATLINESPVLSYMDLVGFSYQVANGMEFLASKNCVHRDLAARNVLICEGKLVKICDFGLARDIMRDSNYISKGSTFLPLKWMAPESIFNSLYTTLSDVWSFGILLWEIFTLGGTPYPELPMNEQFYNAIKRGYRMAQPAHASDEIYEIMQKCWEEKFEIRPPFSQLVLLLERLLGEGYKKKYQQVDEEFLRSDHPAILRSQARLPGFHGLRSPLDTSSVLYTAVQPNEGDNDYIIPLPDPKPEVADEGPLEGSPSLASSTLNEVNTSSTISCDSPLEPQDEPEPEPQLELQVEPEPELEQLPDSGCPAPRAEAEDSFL", "experiment": "Inhibition of wild-type human partial length PDGFRB (V582 to Y1009 residues) expressed in bacterial expression system assessed as enzyme remaining activity at 1000 nM by Kinomescan method relative to control"}, "[9]": {"target": "Hepatocyte growth factor receptor (Homo sapiens) (UniProt P08581)", "experiment": "Inhibition of wild-type human partial length MET (D1010 to S1367 residues) expressed in bacterial expression system assessed as enzyme remaining activity at 1000 nM by Kinomescan method relative to control"}, "L929": {"tested_on": "L929", "experiment": "Cytoprotection against TNFalpha/Z-VAD-fmk-induced necroptosis in mouse L929 cells at 0.01 to 1 uM treated prior to TNFalpha/Z-VAD-fmk stimulation and measured after 4 hrs by cell-Titer Glo luminescent cell viability assay", "type": "functional, cell-based", "outline": "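Mouse L929 cells (DMEM, 10% FBS) pretreated with compound at the indicated concentrations, then given mouse TNF-α 20 ng/mL and z-VAD-fmk 20 μM for 4 h. Viability read by CellTiter-Glo luminescence.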"}, "Mus musculus": {"tested_on": "Mus musculus", "experiment": "Protection against TNFalpha/Z-VAD-fmk-induced C57BL/6J mouse model of systemic inflammatory response syndrome assessed as increase in mouse survial at 5 to 50 mg/kg, po administered via gavage 2 hrs prior to Z-VAD-fmk addition for 15 mins followed by TNFalpha stimulation for 1 hr and subsequent Z-VAD-fmk addition meaured up to 50 hrs post TNFalpha stimulation", "type": "functional, organism-based", "outline": "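Female C57BL/6 mice, fasted overnight, n=10 per group. Compound given by oral gavage at 5, 25 or 50 mg/kg 2 h before TNF. z-VAD-fmk 180 µg i.p., then 15 min later mTNF-α 400 µg/kg i.v. in endotoxin-free PBS, then a further 70 µg z-VAD-fmk i.p. 1 h later. Body temperature and survival followed, compared with vehicle by one-way ANOVA.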"}, "[10]": {"experiment": "AUC (0 to t) in Sprague-Dawley rat at 1 mg/kg, iv by LC-tandem mass spectrometry analysis", "type": "ADME, organism-based", "details": "in vivo", "outline": "(§1)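 Male Sprague-Dawley rats dosed once i.v. at 1 mg/kg or intragastrically at 5 mg/kg. Compound dissolved in 5% DMSO, 10% Tween 80, 75% physiological saline at 0.2 and 1 mg/mL. Blood taken at several time points, plasma spun at 4 °C, stored at -80 °C, assayed by LC/MS/MS. Parameters from individual animals by noncompartmental analysis.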"}, "[11]": {"experiment": "Apparent volume of distribution at steady state in Sprague-Dawley rat at 1 mg/kg, iv by LC-tandem mass spectrometry analysis", "type": "ADME, organism-based", "details": "in vivo, read-out: Vdss(app)", "outline": "as §1"}, "[12]": {"experiment": "Half-life in Sprague-Dawley rat at 5 mg/kg, po by LC-tandem mass spectrometry analysis", "type": "ADME, organism-based", "details": "in vivo", "outline": "as §1"}, "[13]": {"experiment": "AUC (0 to infinity) in Sprague-Dawley rat at 5 mg/kg, po by LC-tandem mass spectrometry analysis", "type": "ADME, organism-based", "design": "dose 5 mg/kg, time infinity, route oral", "details": "in vivo", "outline": "as §1"}, "HT-29": {"tested_on": "HT-29", "experiment": "Effect on TNFalpha/smac mimetic-induced apoptosis in human HT-29 cells at 3 uM treated prior to TNFalpha/smac mimetic stimulation and measured after 20 hrs by cell-Titer Glo luminescent cell viability assay", "details": "ht-29, 20 h"}}, "note": "Activity calls are given as the source filed them. No cut-off for these calls is given here."}
{"smiles": "O=C(Nc1cccc(Br)c1)Nc1cc(Oc2ccc3nc(NC(=O)C4CC4)sc3c2)ccc1F", "values": [{"measurement": "Kd", "setting": "[1]", "value": "> 5", "unit": "µM"}, {"measurement": "Ratio", "setting": "Homo sapiens", "value": "> 61.7"}, {"measurement": "Activity", "setting": "[2]", "value": 61, "unit": "%"}, {"measurement": "Activity", "setting": "[3]", "value": 22, "unit": "%"}, {"measurement": "Activity", "setting": "[4]", "value": 81, "unit": "%"}, {"measurement": "Activity", "setting": "[5]", "value": 100, "unit": "%"}, {"measurement": "Activity", "setting": "[6]", "value": 100, "unit": "%"}, {"measurement": "Activity", "setting": "[7]", "value": 100, "unit": "%"}, {"measurement": "Activity", "setting": "[8]", "value": 0, "unit": "%"}, {"measurement": "Activity", "setting": "[9]", "value": 14, "unit": "%"}, {"measurement": "Activity", "setting": "L929", "value": "Active"}, {"measurement": "Activity", "setting": "Mus musculus", "value": "Active"}, {"measurement": "AUC(0-t)", "setting": "[10]", "value": 5560, "unit": "ng·h/mL"}, {"measurement": "Vd", "setting": "[11]", "value": 3.49, "unit": "L/kg"}, {"measurement": "half-life", "setting": "[12]", "value": 15.2, "unit": "h"}, {"measurement": "AUC(0-inf)", "setting": "[13]", "value": 9320, "unit": "ng·h/mL"}, {"measurement": "Activity", "setting": "HT-29", "value": "Non-Toxic"}]}
